Measured values of several laboratories.
Protocols differ between the studies behind these lines. Values after ≈ are worked out from the molar mass of the structure shown.

SMILES | organism | assay | test system | setting | quantity | value
CN[C@H](CC(C)C)C(=O)N[C@H]1C(=O)N[C@@H](CC(N)=O)C(=O)N[C@H]2C(=O)N[C@H]3C(=O)N[C@H](C(=O)N[C@H](C(=O)O)c4cc(O)cc(O)c4-c4cc3ccc4O)[C@H](O)c3ccc(c(Cl)c3)Oc3cc2cc(c3O[C@@H]2O[C@H](CO)[C@@H](O)[C@H](O)[C@H]2O[C@H]2C[C@](C)(N)[C@H](O)[C@H](C)O2)Oc2ccc(cc2Cl)[C@H]1O | Micrococcus luteus | microbial growth, broth dilution | ATCC4698 |  | MIC | 0.34 µM
CC(=O)c1sc(N/N=C/c2c(-c3ccccc3)nc3ncccn23)nc1C | Escherichia coli | microbial growth, well diffusion | ATCC25922 | 100 µg/mL | inhibition zone | 14 mm
CCCS(=O)(=O)Oc1ccc(C=NNC(=O)CSc2nc3c(C)cccc3c(=O)n2-c2ccccc2)cc1 | Staphylococcus aureus | microbial growth, well diffusion | MRSA | 20 µg/mL | inhibition zone | 2 mm
CN[C@H](CC(C)C)C(=O)N[C@H]1C(=O)N[C@@H](CC(N)=O)C(=O)N[C@H]2C(=O)N[C@H]3C(=O)N[C@H](C(=O)N[C@H](C(=O)O)c4cc(O)cc(O)c4-c4cc3ccc4O)[C@H](O)c3ccc(c(Cl)c3)Oc3cc2cc(c3O[C@@H]2O[C@H](CO)[C@@H](O)[C@H](O)[C@H]2O[C@H]2C[C@](C)(N)[C@H](O)[C@H](C)O2)Oc2ccc(cc2Cl)[C@H]1O | Micrococcus luteus | microbial growth, broth dilution | DSM1790 |  | MIC | 0.17 µM
CC1(C)S[C@@H]2[C@H](NC(=O)[C@H](N)c3ccccc3)C(=O)N2[C@H]1C(=O)O | Micrococcus luteus | microbial growth, broth dilution | ATCC4698 | 43 h | MIC | 0.5 µg/mL
O=c1cc(Nc2ccccc2)c2ccccc2o1 | Escherichia coli | microbial growth, broth dilution |  |  | MIC90 | 9 µg/mL (≈ 37.9 µM)
CC(=O)NC[C@H]1CN(c2ccc(N3CCOCC3)c(F)c2)C(=O)O1 | Staphylococcus aureus | microbial growth, agar dilution | ATCC29213 |  | MIC | 2 µg/mL
CCS(=O)(=O)Oc1cc(C=NNC(=O)CSc2nc3c(C)cccc3c(=O)n2-c2ccccc2)ccc1OC | Staphylococcus aureus | microbial growth, well diffusion | MRSA | 20 µg/mL | inhibition zone | 3 mm
CNC(C)C1CCC(N)C(OC2C(N)CC(N)C(OC3OCC(C)(O)C(NC)C3O)C2O)O1 (centres unmarked) | Escherichia coli | microbial killing, broth dilution | ATCC25922 | 24 h | MBC | 4000 µM (≈ 1910 µg/mL)
CCOC(=O)/C=C1/SC(N/N=C/c2c(-c3ccc(F)cc3)nc3ncccn23)=NC1=O | Escherichia coli | microbial growth, well diffusion | ATCC25922 | 100 µg/mL | inhibition zone | 10 mm
CCCSc1ccc2nc(NC(=O)OC)[nH]c2c1 | Angiostrongylus cantonensis | parasite motility |  | 24 h, larva | EC50 | 10.7 µM
CN[C@H](CC(C)C)C(=O)N[C@H]1C(=O)N[C@@H](CC(N)=O)C(=O)N[C@H]2C(=O)N[C@H]3C(=O)N[C@H](C(=O)N[C@H](C(=O)O)c4cc(O)cc(O)c4-c4cc3ccc4O)[C@H](O)c3ccc(c(Cl)c3)Oc3cc2cc(c3O[C@@H]2O[C@H](CO)[C@@H](O)[C@H](O)[C@H]2O[C@H]2C[C@](C)(N)[C@H](O)[C@H](C)O2)Oc2ccc(cc2Cl)[C@H]1O | Staphylococcus aureus | microbial growth, agar dilution | ATCC29213 |  | MIC | 1 µg/mL
O=C1C(=O)c2cccnc2-c2ncccc21 | Angiostrongylus cantonensis | parasite motility |  | 24 h, larva | EC50 | 25.6 µM
OC(Cn1cncn1)(Cn1cncn1)c1ccc(F)cc1F | Alternaria solani | microbial growth, broth dilution |  |  | MIC | 16 µg/mL
